According to BindingDB's records for doi:10.1021/jm00069a013 (University of North Carolina, 1993):
Counter-ions that a name gives are not always drawn.

What was measured:
[1] = Binding affinity against sigma receptor from guinea pig brain (minus cerebellum) homogenates, using the novel [3H]-(+/-)-4 as radioligand
[2] = Binding affinity against sigma receptor from guinea pig brain (minus cerebellum) homogenates, using [3H]ditolylguanidine (DTG) as radioligand.
How it was run: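 Competition binding with whole guinea pig brain (minus cerebellum) homogenates in 10 mM Tris-HCl without added cations. Nonspecific binding was defined by 10 μM haloperidol. Concentrations were tested in duplicate, with three replications. IC50 values came from curve fitting.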

| Compound | IC50 [1] | IC50 [2] |
| --- | --- | --- |
| CCN(CC)C1Cc2ccccc2C(c2ccccc2)C1 (trans isomer) | 4.5 nM | 207 nM |
| CN(C)[C@H]1CCc2ccccc2[C@H]1c1ccccc1 [Dimethyl-(1-phenyl-1,2,3,4-tetrahydro-naphthalen-2-yl)-amine] | 2760 nM | 3340 nM |
| CN(C)C1Cc2ccccc2C(c2ccccc2)C1 (stereo not drawn) [cis-Dimethyl-(4-phenyl-1,2,3,4-tetrahydro-naphthalen-2-yl)-amine; hydrochloride] | – | 960 nM |
| NC1Cc2ccccc2C(c2ccccc2)C1 (stereo not drawn) [trans-4-Phenyl-1,2,3,4-tetrahydro-naphthalen-2-ylamine; hydrochloride] | – | > 10000 nM |
| C=CCNC1Cc2ccccc2C(c2ccccc2)C1 (stereo not drawn) [trans-Allyl-(4-phenyl-1,2,3,4-tetrahydro-naphthalen-2-yl)-amine; hydrochloride] | 117 nM | – |
| C=CCN(C)C1Cc2ccccc2C(c2ccccc2)C1 (stereo not drawn) [trans-Allyl-methyl-(4-phenyl-1,2,3,4-tetrahydro-naphthalen-2-yl)-amine; hydrochloride] | – | 1550 nM |
| C=CCN(CC=C)C1Cc2ccccc2C(c2ccccc2)C1 (stereo not drawn) [trans-Diallyl-(4-phenyl-1,2,3,4-tetrahydro-naphthalen-2-yl)-amine; hydrochloride] | 27 nM | 538 nM |
